Measurements gathered from unrelated publications.
Each line is one published result; the experiments were not run side by side.
Route: oral

| SMILES | host | medium | dose | bioavailability [%] |
| --- | --- | --- | --- | --- |
| COc1ccc2c(c1OCc1ccccc1)C[C@@H](C(=O)O)N(C(=O)C(c1ccccc1)c1ccccc1)C2 | male beagle dog | plasma | 3 mg/kg | 39 |
| N#C[C@@]1(c2ccc3c(N)ncnn23)O[C@H](CO)[C@@H](O)[C@H]1O | dog | plasma | 5 mg/kg | 92 |
| Fc1ccc(Nc2n[nH]c3cccnc23)cc1Cl | dog | plasma |  | 36 |
| O=C(NCCN1CCCC1)c1cc(-c2ccc(CN3CCOCC3)cc2)nc2ccc(F)cc12 | male beagle dog | blood | 3 mg/kg | 46 |
| CC#Cc1cncc(-c2ccc3c(c2)[C@@]2(N=C(C)C(N)=N2)[C@]2(CC[C@H](OC)CC2)C3)c1 | male beagle dog | plasma | 3 µmol/kg | 80 |
| C#Cc1cnc2nc(O)n(C(CC)CC)c2n1 | male beagle dog | plasma | 1 mg/kg | > 90 |
| Cc1cc(Nc2ccc(S(F)(F)(F)(F)F)cc2)n2nc(C(C)(F)F)nc2n1 | male beagle dog | plasma |  | ~20 |
| C=CC(=O)Nc1cc(Nc2nccc(Nc3cc(Cl)c(F)cc3C(C)(C)O)n2)c(OC)cc1N1CC[C@@H](N(C)C)C1 | beagle dog | plasma | 1 mg/kg | 48.8 |
| Oc1c(-n2ccnn2)cnn1-c1cc(N2CCOCC2)ncn1 | female dog | plasma | 1.5 mg/kg | 71 |
